Results pooled from the literature.
Each line is one published result; the experiments were not run side by side.
Target: Maternal embryonic leucine zipper kinase (MELK, Homo sapiens, UniProt Q14680)

O=C(Nc1cnn(-c2csc(C(=O)NC3COC3)c2)c1)Nc1c(F)cccc1Cl  remaining activity (enzyme activity; inhibitor; 5 µM): 61.4%
Cc1cnc(NC2CCOCC2)nc1-n1cnc(C(=O)NC(CN)c2cc(F)cc(Cl)c2)c1 (centres unmarked)  remaining activity (enzyme activity; inhibitor; radiometric; 1 µM): 49%
N#CCCc1ccc2c(c1)-c1[nH]c3ccc([N+](=O)[O-])cc3c1CC(=O)N2  remaining signal (cell-free assay; 0.5 µM): 88.6%
COc1cc2ncnc(Nc3ccc(Oc4ccccc4)cc3C)c2cc1OC  inhibition (enzyme activity; inhibitor; 1 µM): 0%
CN1CC(Oc2cnc(C#N)cc2-c2ccn3nc(NC(=O)C4CC4)cc3c2)C1  inhibition (enzyme activity; inhibitor; 1 µM): 10%
Nc1nc(NC2CCCCC2)sc1C(=O)c1ccccc1  remaining activity (enzyme activity; inhibitor; 10 µM): 70%
COc1cc(-c2cn(C3CCc4c(F)cccc4N(CC(F)(F)F)C3=O)nn2)ccc1-n1cnc(C)c1 (centres unmarked)  remaining binding (cell-free assay; competition with immobilised ligand; 1 µM): 100%
COc1cc(-c2cc(-c3ccc(N4CCNCC4)cc3)cnc2C)cc(OC)c1OC  inhibition (enzyme activity; inhibitor; 1 µM): 8%
Cc1ncc([N+](=O)[O-])n1C(=NO)c1ccccc1C(F)(F)F  inhibition (enzyme activity; inhibitor; 10 µM): 13.9%
COc1cc2c(Nc3ccc(Br)cc3F)ncnc2cc1OCC1CCN(C)CC1  remaining signal (cell-free assay; 0.5 µM): 94.4%
CCS(=O)(=O)c1cc2cc(C[C@@](O)(CC(C)(C)c3ccc(F)cc3C(N)=O)C(F)(F)F)[nH]c2cn1  remaining binding (cell-free assay; competition with immobilised ligand; 1 µM): 100%
O=C1Nc2ccc(Cl)cc2C1=Cc1cc(Cl)c(O)c(Cl)c1  remaining signal (cell-free assay; 0.5 µM): 83.6%
CC(C)(C)c1nc(-c2cccc(NS(=O)(=O)c3c(F)cccc3F)c2F)c(-c2ccnc(N)n2)s1  remaining activity (enzyme activity; inhibitor; radiometric; 1 µM): 27%
COc1cc(Nc2cnc(C#N)c(O[C@H](C)CN(C)C)n2)ncc1-c1cnn(C)c1  remaining activity (enzyme activity; inhibitor; radiometric; 1 µM): 109%
CNC(=O)Nc1ccc2c(c1)[C@@]1(CC2)OC(=O)N(CC(=O)N(Cc2ccc(F)cc2)[C@@H](C)C(F)(F)F)C1=O  remaining binding (cell-free assay; competition with immobilised ligand; 1 µM): 100%
Cc1ccc(Nc2nccc(N(C)c3ccc4c(C)n(C)nc4c3)n2)cc1S(N)(=O)=O  inhibition (enzyme activity; inhibitor; 10 µM): 16%
COc1cc2ncnc(Nc3ccc(F)c(Cl)c3)c2cc1OCCCN1CCOCC1  remaining signal (cell-free assay; 0.5 µM): 77.7%
O=[N+]([O-])c1cccc2[nH]c(CNc3nc(N4CCOCC4)nc4c3ncn4-c3ccsc3)nc12  binding vs control (binding; competition with immobilised ligand; 10 µM): 47%
CNC(=O)c1cc(Oc2ccc(NC(=O)Nc3ccc(Cl)c(C(F)(F)F)c3)cc2)ccn1  inhibition (enzyme activity; inhibitor; 10 µM): 13%
Cc1ccc(NC(=O)c2ccc(C)c(C(F)(F)F)c2)cc1C#Cc1nn(C2CCC(O)CC2)c2ncnc(N)c12 (centres unmarked)  remaining signal (cell-free assay; 10 µM): 23%
Cc1cc(NC(=O)c2cccc3cc(-c4cccc5[nH]nc(N)c45)ccc23)ccc1F  activity vs control (enzyme activity; inhibitor; 0.1 µM): 93%
CCC(=O)N[C@H]1CC[C@@H](C(=O)N(C)c2ccc(-c3nc4ccccc4o3)cc2)C1  remaining binding (cell-free assay; competition with immobilised ligand; 1 µM): 94%
CC/C(=N\NC(=O)NCc1cccc(O)c1)c1ccc(O)c(C)c1O  inhibition (enzyme activity; inhibitor; 0.1 µM): 0.7%
C[C@H](NC(=O)c1cnc2n1[C@](C)(Cc1ccc(C#N)cc1)C(=O)N2c1cc(Cl)c(F)c(Cl)c1)C(=O)NC1(c2ccccn2)CC1  remaining binding (cell-free assay; competition with immobilised ligand; 1 µM): 86%
FC(F)(F)Oc1cccc(-c2cnc3ccc(-c4ccncc4)nn23)c1  activity vs control (enzyme activity; inhibitor; radiometric; 5 µM): 77%
CCN(CC)c1ccc(C2=NNC(=O)CC2C)cc1[N+](=O)[O-] (centres unmarked)  remaining activity (enzyme activity; inhibitor; 10 µM): 92%
C[C@H](c1ccnc(Nc2nc3ccc(-c4cc(N(C)C)ncn4)cc3[nH]2)c1)N1CCN(C(=O)CC(F)(F)F)CC1  remaining binding (cell-free assay; competition with immobilised ligand; 0.1 µM): 100%
CCN(CC)CCNC(=O)c1c(C)[nH]c(/C=C2\C(=O)Nc3ccc(F)cc32)c1C  inhibition (enzyme activity; inhibitor; 0.3 µM): 53%
CCOC(=O)c1cc2cc(-c3cc(C(=O)NCc4ccc(C(=O)O)cc4)nn3C)ccc2[nH]1  remaining binding (cell-free assay; competition with immobilised ligand; 0.1 µM): 100%
COc1cc(Cl)c(C(=O)N[C@@H](CN[C@H]2CC[C@@H](N)CC2)Cc2ccc(C#N)cc2)cc1-c1ccc(CN[C@H](C)c2ccc(C)cc2)o1  remaining activity (enzyme activity; inhibitor; 1 µM): 98%
C[C@H](c1cccc(C#N)c1)n1cc(Cl)cc(C(N)=O)c1=N  remaining binding (cell-free assay; competition with immobilised ligand; 1 µM): 74%
Oc1cccc(-c2nc(N3CCOCC3)c3oc4ncccc4c3n2)c1  remaining activity (enzyme activity; inhibitor; 10 µM): 104%
